Data published in ChEMBL document CHEMBL5058577, “EUbOPEN Chemogenomics Library 2 (Multiplex)” (2022).

Test system: U2OS
Assay: Multiplex assay against U2OS
Format: toxicity, cell-based
Settings: human
Method in brief: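 Live cells were stained at seeding with Hoechst33342, BioTracker Green Microtubule Cytoskeleton Dye, MitoTracker Red and Annexin V Alexa Fluor 680, then imaged on a CQ1 microscope at 37°C and 5% CO2 after compound addition. CellPathfinder machine-learning gating split cells into Hoechst high-intensity objects or normal cells. Normal cells were split into healthy, pyknosed or fragmented nuclei, and pyknosed cells into mitotic or apoptotic. Tubulin, mitochondrial-mass and membrane-permeability phenotypes are per cents of healthy-nucleus cells.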

[1] = 12 h, 1 µM, compound concentration 1 uM, replicate 1
[2] = 12 h, 1 µM, compound concentration 1 uM, replicate 2
[3] = 12 h, 10 µM, compound concentration 10 uM, replicate 1
[4] = 12 h, 10 µM, compound concentration 10 uM, replicate 2
[5] = 24 h, 1 µM, compound concentration 1 uM, replicate 1
[6] = 24 h, 1 µM, compound concentration 1 uM, replicate 2
[7] = 24 h, 10 µM, compound concentration 10 uM, replicate 1
[8] = 24 h, 10 µM, compound concentration 10 uM, replicate 2
[9] = 48 h, 1 µM, compound concentration 1 uM, replicate 1
[10] = 48 h, 1 µM, compound concentration 1 uM, replicate 2
[11] = 48 h, 10 µM, compound concentration 10 uM, replicate 1
[12] = 48 h, 10 µM, compound concentration 10 uM, replicate 2

## COC[C@@H](c1ccc(C(F)(F)F)cc1)N1CCN(C2(C)CCN(C(=O)c3c(C)ncnc3C)CC2)C[C@@H]1C.O=C(O)/C=C\C(=O)O [VICRIVIROC MALEATE]
[1]
  Population Apoptotic (%): 82%
  Population Fragmented Nuclei (%): 34%
  Population Healthy Nuclei (%): 54%
  Population Hoechst High Intensity Objects (%): 4%
  Population Membrane Permeable-Phenotype (%): 8%
  Population Mitochondria Different-Phenotype (%): 4%
  Population Mitotic Cells (%): 17%
  Population Normal (%): 95%
  Population Pyknosed Nuclei (%): 11%
  Population Tubulin-Different-Phenotype (%): 3%
  Total Cell Count: 261
[2]
  Population Apoptotic (%): 81%
  Population Fragmented Nuclei (%): 21%
  Population Healthy Nuclei (%): 67%
  Population Hoechst High Intensity Objects (%): 2%
  Population Membrane Permeable-Phenotype (%): 11%
  Population Mitochondria Different-Phenotype (%): 14%
  Population Mitotic Cells (%): 18%
  Population Normal (%): 97%
  Population Pyknosed Nuclei (%): 10%
  Population Tubulin-Different-Phenotype (%): 7%
  Total Cell Count: 105
[3]
  Population Apoptotic (%): 86%
  Population Fragmented Nuclei (%): 26%
  Population Healthy Nuclei (%): 65%
  Population Hoechst High Intensity Objects (%): 1%
  Population Membrane Permeable-Phenotype (%): 13%
  Population Mitochondria Different-Phenotype (%): 3%
  Population Mitotic Cells (%): 13%
  Population Normal (%): 98%
  Population Pyknosed Nuclei (%): 8%
  Population Tubulin-Different-Phenotype (%): 3%
  Total Cell Count: 270
[4]
  Population Apoptotic (%): 33%
  Population Fragmented Nuclei (%): 28%
  Population Hoechst High Intensity Objects (%): 2%
  Population Membrane Permeable-Phenotype (%): 5%
  Population Mitochondria Different-Phenotype (%): 6%
  Population Mitotic Cells (%): 66%
  Population Normal (%): 97%
  Population Pyknosed Nuclei (%): 6%
  Population Tubulin-Different-Phenotype (%): 6%
  Total Cell Count: 91
[5]
  Population Apoptotic (%): 77%
  Population Fragmented Nuclei (%): 25%
  Population Healthy Nuclei (%): 67%
  Population Hoechst High Intensity Objects (%): 3%
  Population Membrane Permeable-Phenotype (%): 5%
  Population Mitochondria Different-Phenotype (%): 3%
  Population Mitotic Cells (%): 22%
  Population Normal (%): 96%
  Population Pyknosed Nuclei (%): 7%
  Population Tubulin-Different-Phenotype (%): 2%
  Total Cell Count: 301
[6]
  Population Apoptotic (%): 93%
  Population Fragmented Nuclei (%): 20%
  Population Healthy Nuclei (%): 64%
  Population Hoechst High Intensity Objects (%): 4%
  Population Membrane Permeable-Phenotype (%): 10%
  Population Mitochondria Different-Phenotype (%): 14%
  Population Mitotic Cells (%): 6%
  Population Normal (%): 95%
  Population Pyknosed Nuclei (%): 15%
  Population Tubulin-Different-Phenotype (%): 10%
  Total Cell Count: 111
[7]
  Population Apoptotic (%): 80%
  Population Fragmented Nuclei (%): 25%
  Population Healthy Nuclei (%): 68%
  Population Hoechst High Intensity Objects (%): 1%
  Population Membrane Permeable-Phenotype (%): 3%
  Population Mitochondria Different-Phenotype (%): 3%
  Population Mitotic Cells (%): 19%
  Population Normal (%): 98%
  Population Pyknosed Nuclei (%): 6%
  Population Tubulin-Different-Phenotype (%): 2%
  Total Cell Count: 326
[8]
  Population Apoptotic (%): 83%
  Population Membrane Permeable-Phenotype (%): 4%
  Population Mitochondria Different-Phenotype (%): 2%
  Population Mitotic Cells (%): 16%
  Population Tubulin-Different-Phenotype (%): 7%
  Total Cell Count: 99
[9]
  Population Apoptotic (%): 78%
  Population Fragmented Nuclei (%): 20%
  Population Healthy Nuclei (%): 68%
  Population Hoechst High Intensity Objects (%): 3%
  Population Membrane Permeable-Phenotype (%): 3%
  Population Mitochondria Different-Phenotype (%): 2%
  Population Mitotic Cells (%): 21%
  Population Normal (%): 96%
  Population Pyknosed Nuclei (%): 10%
  Population Tubulin-Different-Phenotype (%): 1%
  Total Cell Count: 416
[10]
  Population Apoptotic (%): 93%
  Population Fragmented Nuclei (%): 25%
  Population Healthy Nuclei (%): 62%
  Population Hoechst High Intensity Objects (%): 1%
  Population Membrane Permeable-Phenotype (%): 13%
  Population Mitochondria Different-Phenotype (%): 11%
  Population Mitotic Cells (%): 6%
  Population Normal (%): 98%
  Population Pyknosed Nuclei (%): 11%
  Population Tubulin-Different-Phenotype (%): 10%
  Total Cell Count: 142
[11]
  Population Apoptotic (%): 80%
  Population Fragmented Nuclei (%): 19%
  Population Healthy Nuclei (%): 70%
  Population Hoechst High Intensity Objects (%): 2%
  Population Membrane Permeable-Phenotype (%): 3%
  Population Mitochondria Different-Phenotype (%): 2%
  Population Mitotic Cells (%): 20%
  Population Normal (%): 97%
  Population Pyknosed Nuclei (%): 9%
  Population Tubulin-Different-Phenotype (%): 1%
  Total Cell Count: 437
[12]
  Population Apoptotic (%): 93%
  Population Fragmented Nuclei (%): 18%
  Population Healthy Nuclei (%): 68%
  Population Hoechst High Intensity Objects (%): 5%
  Population Mitochondria Different-Phenotype (%): 6%
  Population Mitotic Cells (%): 6%
  Population Normal (%): 94%
  Population Pyknosed Nuclei (%): 12%
  Population Tubulin-Different-Phenotype (%): 6%
  Total Cell Count: 140
